# Data taken from ChEMBL document CHEMBL1806396, “Development of potent B-RafV600E inhibitors containing an arylsulfonamide headgroup” (Bioorg Med Chem Lett, 2011).
# What was measured:
# SK-MEL-28 = test: Antiproliferative activity against human SK-MEL-28 cells expressing B-Raf V600E mutant after 3 days by CellTiter-Glo assay; format: functional, cell-based
# In short: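 SKMEL28 melanoma cells grown in EMEM + 10% FBS, 1% pen-strep, 1% sodium pyruvate, 37 °C, humidified 5% CO2; plated 500 cells/well. 10-point dilution 20 µM down to 0.001 µM, final DMSO 0.2%, 3 days. Total ATP read by CellTiter-Glo as cell-number surrogate. % growth inhibition vs control wells; IC50 by 4-parameter fit; mean of two experiments.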
# [1] = target: T1, Serine/threonine-protein kinase B-raf (Homo sapiens, UniProt P15056, V600E); test: Inhibition of B-Raf V600E mutant in human SK-MEL-28 cells assessed as reduction of ERK phosphorylation after 1 hr; format: cell-based
# T1 sequence (P15056 2-766 V600E limits assumed): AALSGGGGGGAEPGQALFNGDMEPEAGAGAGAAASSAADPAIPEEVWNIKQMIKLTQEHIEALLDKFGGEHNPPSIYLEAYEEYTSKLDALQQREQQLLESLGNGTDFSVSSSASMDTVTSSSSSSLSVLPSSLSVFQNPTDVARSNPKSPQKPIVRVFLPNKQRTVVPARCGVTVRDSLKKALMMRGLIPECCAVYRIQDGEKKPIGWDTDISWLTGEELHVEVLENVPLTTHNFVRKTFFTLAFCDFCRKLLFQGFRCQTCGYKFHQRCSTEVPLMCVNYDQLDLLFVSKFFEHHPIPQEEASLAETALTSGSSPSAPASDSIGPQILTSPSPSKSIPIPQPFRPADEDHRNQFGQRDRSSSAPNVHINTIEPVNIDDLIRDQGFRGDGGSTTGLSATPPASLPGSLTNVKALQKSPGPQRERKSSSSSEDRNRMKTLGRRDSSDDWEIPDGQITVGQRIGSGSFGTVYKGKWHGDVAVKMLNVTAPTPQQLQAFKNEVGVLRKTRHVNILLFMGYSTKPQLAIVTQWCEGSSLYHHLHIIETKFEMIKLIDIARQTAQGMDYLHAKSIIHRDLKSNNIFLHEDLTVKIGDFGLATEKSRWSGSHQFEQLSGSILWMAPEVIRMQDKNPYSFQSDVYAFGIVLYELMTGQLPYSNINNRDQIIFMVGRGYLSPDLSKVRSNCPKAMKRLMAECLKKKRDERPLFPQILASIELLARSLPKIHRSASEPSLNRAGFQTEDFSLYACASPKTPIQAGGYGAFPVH
# In short: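 SKMEL28 cells (EMEM + 10% FBS) plated at 20,000 cells/well; 10-point dilution 20 µM to 0.001 µM, final DMSO 0.2%, 1 h. Fixed in 3.7% formaldehyde, permeabilized with 0.1% Triton X-100. Anti-ERK and anti-phospho-ERK primaries overnight at 4 °C, IR-dye secondaries 1 h, in-cell western on LiCor Odyssey. % inhibition of ERK phosphorylation vs control; IC50 by 4-parameter fit; means of 2–5 experiments.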
# [2] = target: T1, Serine/threonine-protein kinase B-raf; test: Inhibition of B-Raf V600E mutant
# HFF = test: Antiproliferative activity against HFF after 3 days by CellTiter-Glo assay; format: cell-based; details: Homo sapiens, 72 h
# TGF-beta receptor type-1 = target: T2, TGF-beta receptor type-1 (Homo sapiens, UniProt P36897); test: Inhibition of ALK5
# T2 sequence (P36897 whole entry): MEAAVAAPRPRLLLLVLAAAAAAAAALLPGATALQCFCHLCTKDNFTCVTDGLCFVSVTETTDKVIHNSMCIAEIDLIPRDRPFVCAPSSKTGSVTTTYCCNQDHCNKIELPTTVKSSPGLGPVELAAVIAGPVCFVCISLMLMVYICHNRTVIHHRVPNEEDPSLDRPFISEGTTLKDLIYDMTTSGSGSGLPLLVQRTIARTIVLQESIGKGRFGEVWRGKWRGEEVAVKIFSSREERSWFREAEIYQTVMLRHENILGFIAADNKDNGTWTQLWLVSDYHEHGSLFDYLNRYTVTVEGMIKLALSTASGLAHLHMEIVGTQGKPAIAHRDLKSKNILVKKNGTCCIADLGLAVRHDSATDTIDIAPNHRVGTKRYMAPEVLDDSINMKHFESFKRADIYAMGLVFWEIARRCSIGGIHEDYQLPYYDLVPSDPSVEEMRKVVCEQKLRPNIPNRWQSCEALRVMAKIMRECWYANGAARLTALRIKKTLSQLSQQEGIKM
# [3] = target: Tyrosine-protein kinase Lyn (Homo sapiens, UniProt P07948); test: Inhibition of Lyn
# Sequence of Tyrosine-protein kinase Lyn (P07948 whole entry): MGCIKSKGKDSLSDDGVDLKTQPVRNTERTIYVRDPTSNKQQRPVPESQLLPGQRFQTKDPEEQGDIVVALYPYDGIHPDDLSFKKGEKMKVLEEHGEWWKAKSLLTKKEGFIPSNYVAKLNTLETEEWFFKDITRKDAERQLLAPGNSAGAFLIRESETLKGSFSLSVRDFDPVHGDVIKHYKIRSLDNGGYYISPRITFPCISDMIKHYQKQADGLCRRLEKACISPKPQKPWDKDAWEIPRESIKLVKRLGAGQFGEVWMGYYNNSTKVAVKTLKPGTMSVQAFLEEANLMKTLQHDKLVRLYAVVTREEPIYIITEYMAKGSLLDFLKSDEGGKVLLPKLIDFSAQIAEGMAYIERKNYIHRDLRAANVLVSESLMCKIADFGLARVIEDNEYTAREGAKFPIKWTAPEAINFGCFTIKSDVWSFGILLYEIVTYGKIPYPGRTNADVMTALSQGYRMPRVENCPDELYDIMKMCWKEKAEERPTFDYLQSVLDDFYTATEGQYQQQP
# [4] = target: Tyrosine-protein kinase BTK (Homo sapiens, UniProt Q06187); test: Inhibition of Btk
# Sequence of Tyrosine-protein kinase BTK (Q06187 whole entry): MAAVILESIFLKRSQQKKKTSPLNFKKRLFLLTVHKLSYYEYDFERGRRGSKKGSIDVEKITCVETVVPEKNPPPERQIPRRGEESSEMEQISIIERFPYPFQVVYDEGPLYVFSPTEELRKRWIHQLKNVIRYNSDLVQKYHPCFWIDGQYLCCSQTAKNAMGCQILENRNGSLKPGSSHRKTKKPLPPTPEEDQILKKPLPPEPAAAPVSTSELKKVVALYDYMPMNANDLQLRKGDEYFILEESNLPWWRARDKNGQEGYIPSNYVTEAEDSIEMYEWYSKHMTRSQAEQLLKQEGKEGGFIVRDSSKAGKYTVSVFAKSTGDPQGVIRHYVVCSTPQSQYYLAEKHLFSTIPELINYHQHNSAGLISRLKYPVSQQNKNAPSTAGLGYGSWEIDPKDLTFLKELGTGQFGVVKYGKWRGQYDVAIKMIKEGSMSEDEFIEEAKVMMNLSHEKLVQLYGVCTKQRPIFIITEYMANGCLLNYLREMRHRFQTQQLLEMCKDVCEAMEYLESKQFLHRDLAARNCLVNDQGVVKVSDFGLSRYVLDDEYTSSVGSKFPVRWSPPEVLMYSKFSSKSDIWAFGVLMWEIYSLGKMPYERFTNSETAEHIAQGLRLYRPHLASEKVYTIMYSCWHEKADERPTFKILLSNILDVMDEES
# [5] = target: Receptor tyrosine-protein kinase erbB-4 (Homo sapiens, UniProt Q15303); test: Inhibition of ErbB4
# Sequence of Receptor tyrosine-protein kinase erbB-4 (Q15303 whole entry): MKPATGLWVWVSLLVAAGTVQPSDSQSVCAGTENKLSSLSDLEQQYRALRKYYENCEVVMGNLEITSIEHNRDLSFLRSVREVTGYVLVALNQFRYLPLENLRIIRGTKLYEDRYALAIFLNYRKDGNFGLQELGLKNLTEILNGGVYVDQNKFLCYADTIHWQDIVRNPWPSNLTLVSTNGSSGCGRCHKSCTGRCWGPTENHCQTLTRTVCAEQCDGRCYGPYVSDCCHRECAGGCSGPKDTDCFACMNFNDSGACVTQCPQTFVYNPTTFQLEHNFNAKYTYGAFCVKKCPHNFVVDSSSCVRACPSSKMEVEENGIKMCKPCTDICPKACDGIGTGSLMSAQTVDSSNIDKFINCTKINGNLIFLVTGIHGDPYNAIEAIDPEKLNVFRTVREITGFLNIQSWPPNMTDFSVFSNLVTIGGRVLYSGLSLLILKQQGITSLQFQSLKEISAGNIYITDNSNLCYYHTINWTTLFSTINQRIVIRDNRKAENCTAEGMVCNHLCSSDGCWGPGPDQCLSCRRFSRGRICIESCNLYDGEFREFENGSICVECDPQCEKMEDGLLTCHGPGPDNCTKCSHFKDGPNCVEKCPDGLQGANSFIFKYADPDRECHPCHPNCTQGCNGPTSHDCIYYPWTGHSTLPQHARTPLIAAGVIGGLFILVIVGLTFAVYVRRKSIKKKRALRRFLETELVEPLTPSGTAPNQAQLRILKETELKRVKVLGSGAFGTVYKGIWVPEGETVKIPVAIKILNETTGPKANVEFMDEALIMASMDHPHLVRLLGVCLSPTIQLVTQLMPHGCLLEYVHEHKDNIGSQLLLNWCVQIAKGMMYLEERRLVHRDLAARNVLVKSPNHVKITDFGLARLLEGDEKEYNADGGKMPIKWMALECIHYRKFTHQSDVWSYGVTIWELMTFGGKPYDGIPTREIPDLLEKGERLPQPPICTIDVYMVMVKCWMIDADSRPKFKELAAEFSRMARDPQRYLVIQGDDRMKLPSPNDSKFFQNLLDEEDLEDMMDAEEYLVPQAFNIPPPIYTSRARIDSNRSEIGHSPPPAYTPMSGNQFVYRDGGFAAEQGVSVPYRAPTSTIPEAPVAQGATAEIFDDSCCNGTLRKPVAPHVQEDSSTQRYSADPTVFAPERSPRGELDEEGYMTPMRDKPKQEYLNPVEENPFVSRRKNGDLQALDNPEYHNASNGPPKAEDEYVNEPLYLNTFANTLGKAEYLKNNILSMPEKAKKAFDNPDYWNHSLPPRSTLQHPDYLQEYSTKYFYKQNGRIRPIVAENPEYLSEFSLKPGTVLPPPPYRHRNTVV
# [6] = target: Tyrosine-protein kinase Lck (Homo sapiens, UniProt P06239); test: Inhibition of Lck
# Sequence of Tyrosine-protein kinase Lck (P06239 whole entry): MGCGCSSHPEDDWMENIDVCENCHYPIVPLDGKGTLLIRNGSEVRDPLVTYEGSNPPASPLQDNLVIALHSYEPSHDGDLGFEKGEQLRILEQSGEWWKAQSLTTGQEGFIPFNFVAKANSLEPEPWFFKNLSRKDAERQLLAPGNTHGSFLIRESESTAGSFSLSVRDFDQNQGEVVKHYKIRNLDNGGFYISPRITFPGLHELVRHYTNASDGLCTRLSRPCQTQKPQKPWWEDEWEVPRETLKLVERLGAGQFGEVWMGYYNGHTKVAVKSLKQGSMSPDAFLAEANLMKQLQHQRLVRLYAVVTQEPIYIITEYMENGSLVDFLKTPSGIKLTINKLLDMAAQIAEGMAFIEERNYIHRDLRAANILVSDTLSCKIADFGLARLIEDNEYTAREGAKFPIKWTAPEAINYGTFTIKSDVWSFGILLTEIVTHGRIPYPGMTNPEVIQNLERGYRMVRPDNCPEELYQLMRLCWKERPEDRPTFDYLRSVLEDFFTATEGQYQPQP
# Activin receptor type-2B = Activin receptor type-2B (Homo sapiens, UniProt Q13705); test: Inhibition of ACTR-2B
# Sequence of Activin receptor type-2B (Q13705 whole entry): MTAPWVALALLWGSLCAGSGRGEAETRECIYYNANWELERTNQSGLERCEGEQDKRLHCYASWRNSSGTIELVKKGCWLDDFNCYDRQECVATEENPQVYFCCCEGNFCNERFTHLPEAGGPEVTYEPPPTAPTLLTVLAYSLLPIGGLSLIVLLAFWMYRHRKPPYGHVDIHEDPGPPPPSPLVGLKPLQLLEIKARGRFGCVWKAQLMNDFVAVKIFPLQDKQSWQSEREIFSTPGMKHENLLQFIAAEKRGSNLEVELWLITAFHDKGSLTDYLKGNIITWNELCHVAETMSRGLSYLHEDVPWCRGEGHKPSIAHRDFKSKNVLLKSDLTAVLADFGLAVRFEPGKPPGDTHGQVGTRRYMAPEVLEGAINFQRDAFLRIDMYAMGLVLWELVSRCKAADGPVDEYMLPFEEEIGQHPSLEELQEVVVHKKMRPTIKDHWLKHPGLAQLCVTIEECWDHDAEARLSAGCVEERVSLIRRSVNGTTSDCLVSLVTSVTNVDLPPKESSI
Compound,"EC50 (SK-MEL-28; Homo sapiens, SK-MEL-28, 72 h) [nM]",EC50 [1] [nM],IC50 [2] [nM],other results
CCc1nc(-c2cccc(CS(=O)(=O)c3ccccc3)c2)c(-c2ccnc(Nc3ccc(N4CCN(C(C)=O)CC4)nc3)n2)s1,11100,> 20000,1360,
CC(C)c1nc(-c2cccc(NC(=O)c3c(F)cccc3F)c2)c(-c2ccnc(Nc3ccc4c(c3)CN(C)CC4)n2)s1,2750,580,4,
CC(C)c1nc(-c2cccc(NS(=O)(=O)c3c(F)cccc3F)c2F)c(-c2ccnc(Nc3ccc(N4CCOCC4)nc3)n2)s1,8,11,0.5,
CC(=O)N1CCN(c2ccc(Nc3nccc(-c4sc(C(C)C)nc4-c4cccc(NS(=O)(=O)c5c(F)cccc5F)c4)n3)cn2)CC1,12,10,1.3,
CC(C)c1nc(-c2cccc(NS(=O)(=O)c3ccccc3)c2)c(-c2ccnc(Nc3ccc4c(c3)CN(C)CC4)n2)s1,287,52,12,
CC(=O)N1CCN(c2ccc(Nc3nccc(-c4sc(C(C)C)nc4-c4cccc(NS(=O)(=O)c5ccc(F)cc5)c4)n3)cn2)CC1,69,9,9.5,
CN1CCc2ccc(Nc3nccc(-c4c(-c5cccc(NC(=O)c6c(F)cccc6F)c5)nc5ccccn45)n3)cc2C1,5320,> 10000,9,
CC(C)c1nc(-c2ccc(F)c(NS(=O)(=O)c3c(F)cccc3F)c2)c(-c2ccnc(Nc3ccc(N4CCOCC4)nc3)n2)s1 [listing 1 of 2 here],52,,,EC50 (HFF): 15600 nM
CC(=O)N1CCN(c2ccc(Nc3nccc(-c4sc(C(C)C)nc4-c4cccc(NS(=O)(=O)c5cccc(F)c5)c4)n3)cn2)CC1,8,10,0.8,
CC(=O)N1CCN(c2ccc(Nc3nccc(-c4sc(C(C)C)nc4-c4cccc(NS(=O)(=O)c5ccccc5)c4)n3)cn2)CC1,24,7,3.6,
CC(C)c1nc(-c2ccc(F)c(NS(=O)(=O)c3c(F)cccc3F)c2)c(-c2ccnc(Nc3ccc(N4CCOCC4)nc3)n2)s1 [listing 2 of 2 here],,23,3.8,EC50 (SK-MEL-28; sk-mel-28): 47 nM; IC50 (TGF-beta receptor type-1): 10 nM; IC50 [3]: 10 nM; IC50 [4]: 10 nM; IC50 [5]: 10 nM; IC50 [6]: 10 nM; IC50 (Activin receptor type-2B): 10 nM
CN1CCc2ccc(Nc3nccc(-c4c(-c5cccc(NS(=O)(=O)c6ccccc6)c5)nc5ccccn45)n3)cc2C1,1110,99,132,
CC(=O)N1CCN(c2ccc(Nc3nccc(-c4sc(C(C)C)nc4-c4cccc(NS(=O)(=O)c5cccc(Cl)c5)c4)n3)cn2)CC1,85,21,34,

# The next lines start with results.
"EC50 (SK-MEL-28; Homo sapiens, SK-MEL-28, 72 h) [nM]",EC50 [1] [nM],IC50 [2] [nM],Compound,other results
8,8,0.6,CC(=O)N1CCN(c2ccc(Nc3nccc(-c4sc(C(C)C)nc4-c4cccc(NS(=O)(=O)c5cc(F)ccc5F)c4)n3)cn2)CC1,
6,7,1.2,CC(C)c1nc(-c2cccc(NS(=O)(=O)c3c(F)cccc3F)c2)c(-c2ccnc(Nc3ccc(N4CCOCC4)nc3)n2)s1,
4,4,0.6,CC(=O)N1CCN(c2ccc(Nc3nccc(-c4sc(C(C)C)nc4-c4cccc(NS(=O)(=O)c5ccccc5F)c4)n3)cn2)CC1,
14,24,0.9,CC(C)c1nc(-c2cc(F)cc(NS(=O)(=O)c3c(F)cccc3F)c2)c(-c2ccnc(Nc3ccc(N4CCOCC4)nc3)n2)s1,
,> 2200,12,CN1CCc2ccc(Nc3nccc(-c4c(-c5cccc(C(=O)Nc6c(F)cccc6F)c5)nc5ccccn45)n3)cc2C1,
6340,> 20000,5,CN1CCc2ccc(Nc3nccc(-c4c(-c5cccc(NC(=O)Nc6c(F)cccc6F)c5)nc5ccccn45)n3)cc2C1,
8620,4730,1970,CCc1nc(-c2cccc(N(C)S(=O)(=O)c3ccccc3)c2)c(-c2ccnc(Nc3ccc(N4CCN(C(C)=O)CC4)nc3)n2)s1,
